These results are taken from ChEMBL document CHEMBL1134794, “Discovery of inhibitors of cell adhesion molecule expression in human endothelial cells. 1. Selective inhibition of ICAM-1 and E-selectin expression” (J Med Chem, 2001).

pIC50: −log10 of the molar value. ≈ marks a conversion by molar mass, not a printed value. Bounds are passed on as bounds.

Data set [1] can be described thus: In vitro cellular toxicity against human umbilical vein endothelial cells (HUVEC) in MTS assay. The class given is cell-based. Background: Formazan colour is commonly taken as a measure of viable cells.
The nature of data set [2]: Half-life was measured in rat. In kind it is ADME, organism-based. To be noted: in vivo. In outline:
(§1)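 Rats given a single oral dose of 5 mg/kg, no intravenous arm. Plasma drug concentrations followed over time and analysed by HPLC. Values are means (±SEM, n=3).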

The nature of data set [3]: Mean plasma concentration measured in rat. In kind it is ADME, organism-based. A digest of the protocol: as §1
Data set [4] is described as follows: Maximum time taken to reach mean plasma concentration, measured in rat. In kind it is ADME, organism-based. A digest of the protocol:
as §1

Data set [5] can be described thus: Area under curve against time (0-8 hr) in rat. To be noted: in vivo. The class given is ADME, organism-based. Details: time < 8 hr. In outline: as §1
The nature of data set [6]: Aqueous solubility was determined at pH 7.4. The class given is physicochemical. To be noted: buffer. A digest of the protocol:
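Solubility determined in 0.05 M NaH₂PO₄ buffer at pH 7.4.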

As a reminder, the pIC50 is the IC50 on a negative log10 scale, so that one unit is a factor of ten. Take `NC(=O)c1cc2c(Sc3ccccn3)cncc2s1`: the pIC50 in data set [1] was < 4.00. With `CCc1cc2c(SCc3ccccc3)ncnc2s1`, in data set [1], the pIC50 was < 4.00. Still for that read-out and setting: the result for `Cc1ccc(Sc2cncc3sc(C(=N)S)cc23)cc1` reads 4.29; that for `Cc1ccc(Sc2cncc3sccc23)cc1`, 5.24. On the same count and under the same terms, the result for `Cc1ccc(Sc2cncc3sc(C(N)=O)cc23)cc1C` reads < 4.00; that for `CCc1cc2c(Sc3nnc(C)s3)ncnc2s1`, 4.29. By half-life is commonly meant how long it takes for the measured level to halve. Read a high half-life as slow decline. What is called Cmax is the highest concentration seen after dosing. As a reminder, the Tmax is the time at which the peak concentration occurs. What is called AUC is concentration integrated over time. Read a low AUC as low exposure. What is called solubility is the concentration that dissolves in the medium under given conditions. In data set [2], `Cc1ccc(Sc2cncc3sc(C(N)=O)cc23)cc1` gave a half-life of 60 min. In data set [1], the pIC50 was 3.82. This compound had a Cmax in data set [3] of 78 ng/mL. For the same compound, in data set [4], the Tmax was determined as 15 min. The AUC at 8 h in data set [5] turned out to be 131 ng·h/mL. In data set [6], this compound registered a solubility of 400 µg/mL (≈ 1330 µM). `Cc1ccc(Sc2ccnc3sc(C(N)=O)cc23)cc1` gave a pIC50 in data set [1] of 4.36. On the same count and under the same terms, the result for `CCc1cc2c(Cl)ncnc2s1` reads < 4.00; that for `Cc1cccc(Sc2cncc3sc(C(N)=O)cc23)c1`, 4.02. The same measure, in the same setting: next, `Cc1ccc(Sc2cncc3sc(C(=O)NN)cc23)cc1`: 4.09. For `CCc1cc2c(O)ncnc2s1`, the pIC50 in data set [1] is < 4.00. Same read-out and setting: next, `CCc1cc2c(Sc3nnc(N)s3)ncnc2s1`: 4.02; `Cc1ccc(Sc2cncc3sc(/C=N/OCC(=O)O)cc23)cc1`: 4.08.

As for `Cc1ccc([S+]([O-])c2cncc3sc(C(N)=O)cc23)cc1` (centres undefined), the Cmax in data set [3] was 476 ng/mL. The Tmax in data set [4] is 25.2 min. The AUC at 8 h in data set [5] is 1240 ng·h/mL. The matching figures for `Cc1ccc(Sc2cncc3sc(C(=O)O)cc23)cc1`: 751 ng/mL, 19.8 min and 2950 ng·h/mL.

`CCc1cc2c(NCc3ccccc3)ncnc2s1` had a pIC50 in data set [1] of 4.14. On the same count and under the same terms, next, `NC(=O)c1cc2c(Sc3ccc(C(F)(F)F)cc3)cncc2s1`: 4.02; `Cc1ccc(Sc2cncc3sc(C(=O)NCCCN4CCOCC4)cc23)cc1`: 4.17; `Cc1ccc(Sc2cncc3sc(C(N)=O)cc23)c(C)c1`: < 5.00.
